Source: PubChem (several laboratories)
Sampled rows, rich in hits. Any-hit rate of the full collection: about 1.4%.
NR2E3 ag-1: activates human photoreceptor nuclear receptor NR2E3; Q9Y5X4; GST-NR2E3/biotin-RetCOR TR-FRET, 1536-well; inhibition of corepressor binding, % at 4.78 µM; 320,000 tested, 0.12% active;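 active = percent inhibition above the cutoff of mean plus 3 SD of all tested compounds, set per screening campaign, cut at about 20% in these data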;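 note: 0% = DMSO wells and 100% = biotin wells as full block of FRET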
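System: GST-NR2E3 and biotin-RetCOR proteins; probe or stimulus: 7 nM biotin-RetCOR; doses: compound at 4.8 µM, single dose; schedule: Compound–protein incubation for 5 h at 4 °C; detection: time-resolved FRET; read-out: percent inhibition; controls: biotin wells as high control, 0.6% DMSO wells as low control; format: 1536-well plates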
Rev-erbA mod: Rev-erb alpha (human) modulation. Rev-erbα–FITC-DNA binding, fluorescence polarization, 90 min. 370,000 tested, 0.79% active. activity, % at 10 µM;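 active = activity above about 14%, limit read from the data; passing the limit was not always enough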;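 note: 0% = DMSO wells with 35 nM protein and 100% = DMSO wells with 750 nM protein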
Target sequence (P20393 whole entry, looked up): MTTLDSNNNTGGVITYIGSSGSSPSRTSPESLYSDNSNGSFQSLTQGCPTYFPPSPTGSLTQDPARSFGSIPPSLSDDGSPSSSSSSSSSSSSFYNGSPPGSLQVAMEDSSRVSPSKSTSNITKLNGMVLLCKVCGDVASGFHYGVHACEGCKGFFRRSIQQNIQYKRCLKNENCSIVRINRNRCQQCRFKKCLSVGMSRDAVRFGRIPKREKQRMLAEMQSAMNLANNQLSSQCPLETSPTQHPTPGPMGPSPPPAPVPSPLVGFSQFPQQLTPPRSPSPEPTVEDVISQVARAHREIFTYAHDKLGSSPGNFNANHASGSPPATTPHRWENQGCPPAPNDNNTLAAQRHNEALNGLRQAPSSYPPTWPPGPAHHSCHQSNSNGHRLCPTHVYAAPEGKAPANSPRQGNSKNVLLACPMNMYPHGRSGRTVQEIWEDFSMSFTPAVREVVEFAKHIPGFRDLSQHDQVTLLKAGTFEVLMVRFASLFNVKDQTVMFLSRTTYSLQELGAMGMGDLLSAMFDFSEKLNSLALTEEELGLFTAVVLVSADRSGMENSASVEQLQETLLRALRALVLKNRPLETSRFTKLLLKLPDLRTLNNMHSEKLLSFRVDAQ
NR2E3 ag-2: agonists of human NR2E3 nuclear receptor. CHO-S Gal4-NCOR/VP16-NR2E3 two-hybrid, luciferase. Q9Y5X4. inhibition of corepressor binding, % at 3.98 µM. 360,000 tested, 0.35% active. AID 602229;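 active = inhibition above the mean of all tested compounds plus 3 SD, cut at about 70% in these data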;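 note: 0% = DMSO with NR2E3 transfected cells and 100% = cells lacking NR2E3 construct; higher means lower luciferase signal from less NR2E3 corepressor binding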
PG9 Ab binder: binds the HIV-1 gp120 antibody PG9; 360,000 tested, 0.43% active; inhibition, % at 6.7 µM; TR-FRET gp120-PG9 antibody binding; AID 624416; in the data active = inhibition above about 8.5%
NR2E3 ag confirm: confirmation of human NR2E3 nuclear receptor agonists; shares compounds with NR2E3 ag-1; cell-free NR2E3 corepressor release, TR-FRET, 5 h; activation (reported as inhibition), % at 3.98 µM; 360 tested, 39% active; AID 2379; in the data active = activation above about 20%
PPARg-NCOR2 ctr: releases PPARgamma from NCOR2 in NR2E3 counter-screen; shares compounds with NR2E3 ag-1; TR-FRET PPARg-NCOR2 coregulator interaction, biochemical; inhibition, % at 3.98 µM; 360 tested, 45% active; in the data active = inhibition above about 20%;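 note: 0% = DMSO vehicle and 100% = wells without protein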
PG9 binder conf: PG9 antibody binding, confirmed; shares compounds with PG9 Ab binder; TR-FRET PG9 antibody binding, biochemical; inhibition, % at 6.7 µM; 1,500 tested, 90% active; AID 651571; in the data active = inhibition above about 9%
PGV04 Ab binding: counter-screen for PG9 binders: binding control antibody PGV04. 1,500 tested, 95% active. TR-FRET PGV04 antibody-gp120 binding, biochemical. inhibition, % at 6.7 µM. shares compounds with PG9 Ab binder; in the data active = inhibition above about 9.5%
Starred values were filed as active, the others as inactive; . = no result given.

SMILES	NR2E3 ag-1	Rev-erbA mod	NR2E3 ag-2	PG9 Ab binder	NR2E3 ag confirm	PPARg-NCOR2 ctr	PG9 binder conf	PGV04 Ab binding
Cc1ccc(S(=O)(=O)N2C[C@H]3[C@H]4C(=O)N(c5ccccc5)C(=O)[C@H]4C[C@H](OC(=O)Nc4cccs4)[C@@]3(O)C2)cc1	.	5	23	-3	.	.	.	.
C[C@H](O)[C@@H]1CN2CCc3c([nH]c4cccc(-c5ccccc5)c34)[C@@H]2C[C@@H]1N(C)C(=O)c1ccco1	.	-2	.	.	.	.	.	.
CCC1(C)Cc2ccccc2-c2[nH]c(=S)[nH]c(=O)c21 (stereo not drawn)	31*	-1	12	32*	20*	17	6	8
CCOC(=O)C1=CN(C)CCC1=O	.	1	1	0	.	.	.	.
Cc1cccc(CNC(=O)c2sc(=O)n(Cc3c(C)cccc3C)c2C)c1	.	3	-20	-1	.	.	.	.
Cc1cc(N2C(=O)C(O)=C(C(=O)c3cc4ccccc4o3)C2c2cccs2)no1 (stereo not drawn)	24*	0	13	9.3*	31*	34*	28*	46*
COC(=O)c1cc2n3ccccc3c(C)c(-c3ccccc3)c-2c1C(=O)OC	59*	3	-13	21*	63*	63*	29*	39*
O=C(CCc1ccccc1)N[C@H]1[C@H](OCc2ccccc2)CCC[C@@]12C(=O)N(Cc1ccccc1)c1ccccc12	.	3	.	.	.	.	.	.
O=C(O)c1cc2ccccc2c2cc(Br)ccc12	23*	0	-11	23*	19	56*	28*	36*
CC(C)(C)c1ccc(S(=O)(=O)N2CCCC2C(=O)N2CCc3ccccc3C2)cc1 (stereo not drawn)	.	-7	.	.	.	.	.	.
CCc1nnc(NC(=O)c2ccc(OCc3c(C)noc3C)c(OC)c2)s1	2	-4	9	-2	.	.	.	.
CCCC[C@H](C(=O)N(C)c1ccccc1)[C@@H](O)c1ccc(C(C)=O)cc1	.	1	.	.	.	.	.	.
Cc1cc(N2C(=O)C(O)=C(C(=O)c3ccco3)C2c2ccccc2F)no1 (stereo not drawn)	28*	-4	-17	10*	12	13	9.8*	28*
Cn1c(=S)[nH]c2c(c1=O)C(C)(C)Cc1ccccc1-2	39*	-5	15	17*	41*	35*	11*	11*
COc1ccc2nc(NC(=O)CSc3nc4ccccc4o3)sc2c1	20*	18	14	21*	9	16	27*	45*
N#CCCSc1ncnc2c1oc1ccccc12	21*	2	-12	20*	-2	6	46*	57*
O=S(=O)(Nc1cccnc1)c1ccc(Br)c2ccccc12	30*	5	14	15*	17	21*	24*	30*
COc1ccc(CNC(=O)c2sc(=O)n(Cc3ccc(C)cc3)c2C)cc1OC	.	-8	23	-1	.	.	.	.
C[C@H](O)[C@@H]1C(=O)N2CCc3c([nH]c4c(-c5ccccc5)cccc34)[C@@H]2C[C@@H]1N(C)C(=O)NC1CCCCC1	.	4	.	1	.	.	.	.
Cc1ccc(C2C(C(=O)c3cc4ccccc4o3)=C(O)C(=O)N2c2cc(C)on2)cc1 (stereo not drawn)	23*	5	27	18*	28*	35*	29*	38*
OC(c1ccccc1)(c1ccccc1)C1CCN(CCCNc2ccc(C(F)(F)F)cc2)CC1	.	1	.	.	.	.	.	.
N#Cc1c(-c2ccco2)nc(SCC(=O)Nc2cccc(Cl)c2)[nH]c1=O	26*	-3	-27	15*	7	22*	28*	32*
CSc1nc(Sc2ccccc2Cl)c2ccccc2n1	26*	3	-2	9.1*	10	13	17*	22*
C=CCOc1cccc(C2C(C(=O)c3cccs3)=C(O)C(=O)N2Cc2cccnc2)c1 (stereo not drawn)	2	-1	4	7	.	.	.	.
C#C[C@]1(O)CCC2C3CCC4=CC(=O)CC[C@@H]4C3CC[C@@]21CC (stereo partly drawn)	.	-3	.	.	.	.	.	.
SMILES	NR2E3 ag-1	Rev-erbA mod	NR2E3 ag-2	PG9 Ab binder	NR2E3 ag confirm	PPARg-NCOR2 ctr	PG9 binder conf	PGV04 Ab binding
CN1CCN(NC(=O)c2cc(-c3ccc(Br)s3)nc3ccccc23)CC1	26*	-1	-9	19*	16	20*	39*	68*
O=C(O)c1cc(-c2ccco2)nc2ccc(Br)cc12	34*	-6	-22	25*	26*	29*	45*	58*
Cc1nc(N)c(C#N)c(-c2cccnc2)c1-c1ccccc1	2	2	4	6	.	.	.	.
CCOc1ccc(NC(=O)CSc2nnc(-c3n[nH]c4c3CCC4)n2N)cc1	.	-1	.	.	.	.	.	.
N#CC(=C=[N-])C1=C(C#N)C(c2ccccc2F)C([n+]2ccccc2)C(O)(C2CC2)N1 (stereo not drawn)	29*	-3	-14	9.1*	-7	3	16*	24*
Cn1c(=O)cc(-c2ccccc2)c2ccccc21	4	3	5	0	.	.	.	.
COc1ccc(-n2c(Cc3cccs3)nnc2SCC(=O)Nc2ccc(OCc3ccccc3)cc2)cc1	.	3	.	.	.	.	.	.
O=C(NC1CCCCN(Cc2ccc(Cl)cc2)C1=O)c1cccc(C(F)(F)F)c1 (stereo not drawn)	.	-5	.	.	.	.	.	.
Cc1nn(CCc2nn[nH]n2)c2nc(-c3ccc(Br)cc3)cc(C(F)(F)F)c12	25*	1	4	19*	37*	33*	27*	37*
COC(=O)[C@]12C[C@H](CC(=O)NCc3ccc(OC)c(OC)c3)C(=O)N(Cc3ccc(Cl)cc3Cl)C1=C[C@H](C1CCCC1)O[C@@H]2C	.	-2	.	.	.	.	.	.
CN(c1ccccc1)c1ncccn1	-5	8	8	-1	.	.	.	.
